Laboratory results: ChEMBL document CHEMBL4627259, “Discovery of LY3325656: A GPR142 agonist suitable for clinical testing in human” (Bioorg Med Chem Lett, 2020)
The source made the active and inactive calls. No cut-off for these calls is given here.

Experiments:
[1] = biological target: T1, Probable G-protein coupled receptor 142 (Homo sapiens) (UniProt Q7Z601); experiment: Agonist activity at human GPR142 receptor expressed in HEK293 cells assessed as accumulation of inositol phosphate at 30 uM to 1 nM incubated for 1 hr followed by IP1-d2 addition by HTRF assay relative to control; assay type: functional, cell-based
T1 sequence (whole entry): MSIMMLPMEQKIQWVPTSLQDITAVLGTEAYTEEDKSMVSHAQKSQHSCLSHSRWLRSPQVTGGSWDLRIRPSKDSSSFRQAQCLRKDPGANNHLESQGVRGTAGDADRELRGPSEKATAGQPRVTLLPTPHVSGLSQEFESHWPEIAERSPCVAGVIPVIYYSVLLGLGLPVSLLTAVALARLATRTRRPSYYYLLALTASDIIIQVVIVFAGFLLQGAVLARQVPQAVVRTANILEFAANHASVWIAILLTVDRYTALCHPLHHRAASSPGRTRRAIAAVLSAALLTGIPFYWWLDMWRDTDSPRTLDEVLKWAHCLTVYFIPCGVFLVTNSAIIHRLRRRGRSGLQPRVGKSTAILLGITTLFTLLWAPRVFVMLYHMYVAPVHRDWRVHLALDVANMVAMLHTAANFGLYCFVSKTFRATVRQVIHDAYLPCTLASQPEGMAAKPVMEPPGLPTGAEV
Outline: (§1)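 HEK293 cells stably expressing human GPR142 (DMEM, 10% FBS, 800 ug/mL G418, 37 °C, 5% CO2), seeded 5000 cells/well and left 18 h to attach. Compounds added at 30 uM to 1 nM, 1 h incubation in HBSS (+Ca, +Mg), 0.1% BSA, 50 mM LiCl, 20 mM HEPES pH 7.2. IP-1 HTRF read-out: IP1-d2 then cryptate, 1 h at 25 °C, 665/620 nm ratio converted via IP-1 standard curve; EC50 by 4-parameter logistic fit.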

[2] = Dissociation constant, pKa of compound; assay type: physicochemical
[3] = biological target: CYP2C9 (Homo sapiens, UniProt P11712); experiment: Inhibition of CYP2C9 (unknown origin) at 10 uM relative to control; assay type: ADME
Sequence of CYP2C9 (P11712 whole entry): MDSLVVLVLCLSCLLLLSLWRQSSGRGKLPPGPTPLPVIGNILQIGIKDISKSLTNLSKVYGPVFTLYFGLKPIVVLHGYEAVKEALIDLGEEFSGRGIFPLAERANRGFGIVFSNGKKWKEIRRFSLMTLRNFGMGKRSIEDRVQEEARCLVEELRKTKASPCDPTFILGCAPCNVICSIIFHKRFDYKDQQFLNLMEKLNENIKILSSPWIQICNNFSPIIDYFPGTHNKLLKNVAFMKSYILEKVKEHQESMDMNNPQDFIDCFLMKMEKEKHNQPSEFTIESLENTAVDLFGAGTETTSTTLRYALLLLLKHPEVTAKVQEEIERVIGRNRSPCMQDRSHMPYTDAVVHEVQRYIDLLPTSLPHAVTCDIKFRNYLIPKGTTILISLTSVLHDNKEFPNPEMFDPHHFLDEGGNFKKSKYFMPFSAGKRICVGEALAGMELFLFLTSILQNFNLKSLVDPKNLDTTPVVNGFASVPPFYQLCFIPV

[4] = Oral bioavailability in rat at 10 mg/kg; assay type: ADME, organism-based; details: in vivo
[5] = biological target: CYP2D6 (Homo sapiens, UniProt P10635); experiment: Inhibition of CYP2D6 (unknown origin) at 10 uM relative to control; assay type: ADME
Sequence of CYP2D6 (P10635 whole entry): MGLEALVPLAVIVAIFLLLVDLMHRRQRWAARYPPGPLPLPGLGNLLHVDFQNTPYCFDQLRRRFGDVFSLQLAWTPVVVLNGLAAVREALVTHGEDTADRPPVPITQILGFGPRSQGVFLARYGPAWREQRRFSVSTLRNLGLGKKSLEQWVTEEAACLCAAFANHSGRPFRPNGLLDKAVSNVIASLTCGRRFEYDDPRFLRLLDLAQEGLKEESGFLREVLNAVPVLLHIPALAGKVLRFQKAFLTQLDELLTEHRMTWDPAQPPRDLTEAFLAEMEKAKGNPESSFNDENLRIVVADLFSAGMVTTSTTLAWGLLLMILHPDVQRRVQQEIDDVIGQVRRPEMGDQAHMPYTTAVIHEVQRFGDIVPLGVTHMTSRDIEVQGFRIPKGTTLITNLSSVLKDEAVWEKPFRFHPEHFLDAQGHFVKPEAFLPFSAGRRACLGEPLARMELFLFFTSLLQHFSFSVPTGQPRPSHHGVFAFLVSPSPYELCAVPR

[6] = Volume of distribution at steady state in dog at 1 mg/kg, iv or 5 mg/kg, po; assay type: ADME, organism-based, Canis lupus familiaris; details: in vivo, read-out: Vdss
[7] = Drug metabolism in rat microsomes assessed as drug turnover at 20 uM measured after 30 mins by LCMS analysis; assay type: ADME, Microsome; details: read-out: Drug metabolism
Outline: (§2)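 High-throughput microsomal stability: compound at 20 uM incubated with mouse, rat, dog or human liver microsomes at 37 °C; percent parent remaining measured after 30 min and reported as % turnover.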

[8] = system: Mus musculus; experiment: Hypoglycemic activity in lean C57BL/6J mouse assessed as reduction in glucose level at 0.1 mg/kg, po administered 30 mins prior to glucose challenge measured for 60 mins by IPGTT; assay type: functional
Outline: (§3)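 IPGTT in male C57BL/6 mice, lean or diet-induced obese; compound given orally 30 min before intraperitoneal glucose load; blood glucose followed over time. Mean ± SEM, n=5 per group, compared with vehicle (p<0.05, 0.01, 0.001).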

[9] = Hypoglycemic activity in mouse pancreatic islets assessed as increase in glucose-dependent insulin secretion at 10 uM relative to control; assay type: functional, Pancreatic islet
Outline: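 Isolated mouse pancreatic islets; glucose-dependent insulin secretion measured at 2.8 mM and 11.1 mM glucose with compound at 10 uM.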

[10] = Drug metabolism in dog microsomes assessed as drug turnover at 20 uM measured after 30 mins by LCMS analysis; assay type: ADME, Canis lupus familiaris, Microsome; details: read-out: Drug metabolism; outline: as §2
[11] = system: Mus musculus; experiment: Hypoglycemic activity in diet-induced obese C57BL/6J mouse assessed as increase in plasma insulin secretion at 10 mg/kg, po administered 30 mins prior to glucose challenge measured after 15 mins by IPGTT; assay type: functional, organism-based; details: 15 mg/kg, in the assay text read “15 mg/kg” for “10 mg/kg”
Outline: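 IPGTT in male diet-induced obese mice; compound given orally 30 min before intraperitoneal glucose; plasma insulin measured. Mean ± SEM, n=5 per group, versus vehicle.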

[12] = system: Mus musculus; experiment: Hypoglycemic activity in po dosed lean C57BL/6J mouse assessed as reduction in glucose level administered 30 mins prior to glucose challenge measured for 60 mins by IPGTT; assay type: functional, organism-based; outline: as §3
[13] = system: Mus musculus; experiment: Hypoglycemic activity in lean C57BL/6J mouse assessed as reduction in glucose level at 0.03 mg/kg, po administered 30 mins prior to glucose challenge measured for 60 mins by IPGTT; assay type: functional; outline: as §3
[14] = biological target: CYP3A4 (Homo sapiens, UniProt P08684); experiment: Inhibition of CYP3A4 (unknown origin) at 10 uM relative to control; assay type: ADME
Sequence of CYP3A4 (P08684 whole entry): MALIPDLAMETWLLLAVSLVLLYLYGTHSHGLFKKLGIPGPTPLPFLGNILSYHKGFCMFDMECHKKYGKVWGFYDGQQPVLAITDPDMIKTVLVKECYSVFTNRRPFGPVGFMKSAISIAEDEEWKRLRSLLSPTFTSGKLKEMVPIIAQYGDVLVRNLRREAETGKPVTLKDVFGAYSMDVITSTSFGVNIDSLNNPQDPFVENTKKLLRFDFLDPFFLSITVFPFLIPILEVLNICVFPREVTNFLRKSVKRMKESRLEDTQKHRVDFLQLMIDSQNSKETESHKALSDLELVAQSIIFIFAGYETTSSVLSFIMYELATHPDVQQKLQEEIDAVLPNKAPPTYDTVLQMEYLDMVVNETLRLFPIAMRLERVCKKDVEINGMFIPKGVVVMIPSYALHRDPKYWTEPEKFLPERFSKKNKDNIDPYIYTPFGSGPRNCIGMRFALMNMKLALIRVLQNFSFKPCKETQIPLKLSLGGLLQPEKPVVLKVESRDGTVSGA

[15] = Drug metabolism in mouse microsomes assessed as drug turnover at 20 uM measured after 30 mins by LCMS analysis; assay type: ADME, Microsome; details: read-out: Drug metabolism; outline: as §2
[16] = Clearance in dog at 1 mg/kg, iv or 5 mg/kg, po; assay type: ADME, organism-based, Canis lupus familiaris; details: in vivo
[17] = Volume of distribution at steady state in rat at 1 mg/kg, iv or 10 mg/kg, po; assay type: ADME, organism-based; details: in vivo, read-out: Vdss
[18] = system: Mus musculus; experiment: Hypoglycemic activity in lean C57BL/6J mouse assessed as reduction in glucose level at 10 mg/kg, po administered 30 mins prior to glucose challenge measured for 60 mins by IPGTT; assay type: functional; outline: as §3
[19] = biological target: T2, Probable G-protein coupled receptor 142 (Homo sapiens, UniProt Q7Z601); experiment: Agonist activity at human GPR142 receptor expressed in HEK293 cells assessed as accumulation of inositol phosphate incubated for 1 hr followed by IP1-d2 addition by HTRF assay; assay type: functional, cell-based; outline: as §1
T2 sequence (Q7Z601 whole entry): T1 sequence (whole entry)

[20] = system: Mus musculus; experiment: Hypoglycemic activity in diet-induced obese C57BL/6J mouse assessed as reduction in glucose level at 15 mg/kg, po administered 30 mins prior to glucose challenge measured for 120 mins by IPGTT; assay type: functional, organism-based; outline: as §3
[21] = system: Mus musculus; experiment: Hypoglycemic activity in lean C57BL/6J mouse assessed as reduction in glucose level at 1 mg/kg, po administered 30 mins prior to glucose challenge measured for 60 mins by IPGTT; assay type: functional; outline: as §3
[22] = system: Mus musculus; experiment: Hypoglycemic activity in diet-induced obese C57BL/6J mouse assessed as increase in insulin secretion at 15 mg/kg, po co-administered with 5 mg/kg DPP-4 inhibitor, sitagliptin 30 mins prior to glucose challenge measured after 15 mins by IPGTT; assay type: functional, organism-based
[23] = Clearance in rat at 1 mg/kg, iv or 10 mg/kg, po; assay type: ADME, organism-based; details: in vivo
[24] = system: Mus musculus; experiment: Hypoglycemic activity in lean C57BL/6J mouse assessed as reduction in glucose level at 0.3 mg/kg, po administered 30 mins prior to glucose challenge measured for 60 mins by IPGTT; assay type: functional; outline: as §3
[25] = Drug metabolism in human microsomes assessed as drug turnover at 20 uM measured after 30 mins by LCMS analysis; assay type: ADME, Microsome; details: read-out: Drug metabolism; outline: as §2
[26] = system: Mus musculus; experiment: Hypoglycemic activity in lean C57BL/6J mouse assessed as reduction in glucose level at 0.01 mg/kg, po administered 30 mins prior to glucose challenge measured for 60 mins by IPGTT; assay type: functional; outline: as §3
[27] = Oral bioavailability in dog at 5 mg/kg; assay type: ADME, organism-based, Canis lupus familiaris; details: in vivo
[28] = Fractional renal clearance in dog at 1 mg/kg, iv or 5 mg/kg, po; assay type: ADME, organism-based, Canis lupus familiaris; details: in vivo
[29] = system: Mus musculus; experiment: Hypoglycemic activity in diet-induced obese C57BL/6J mouse assessed as reduction in glucose level at 15 mg/kg, po co-administered with 5 mg/kg DPP-4 inhibitor, sitagliptin 30 mins prior to glucose challenge measured after 120 mins by IPGTT; assay type: functional, organism-based; outline: as §3
[30] = Solubility of compound at pH 2 to 7.5; assay type: physicochemical; details: buffer
[31] = Toxicity in rat assessed as NOAEL administered as repeated dose for 1 month; details: in vivo
[32] = biological target: Cytochrome P450 3A4 (Homo sapiens, UniProt P08684); experiment: Induction of CYP3A4 (unknown origin) at 10 uM; assay type: ADME
Sequence of Cytochrome P450 3A4 (P08684 whole entry): as above

[33] = biological target: Cytochrome P450 2D6 (Homo sapiens, UniProt P10635); experiment: Induction of CYP2D6 (unknown origin) at 10 uM; assay type: ADME
Sequence of Cytochrome P450 2D6 (P10635 whole entry): as the sequence (P10635 whole entry) above

[34] = Permeability of compound; assay type: ADME; details: not told
[35] = biological target: Cytochrome P450 2C9 (Homo sapiens, UniProt P11712); experiment: Induction of CYP2C9 (unknown origin) at 10 uM; assay type: ADME
Sequence of Cytochrome P450 2C9 (P11712 whole entry): as the sequence (P11712 whole entry) above

[36] = Toxicity in dog assessed as NOAEL administered as repeated dose for 1 month; design: species or system Canis lupus familiaris; details: in vivo

SMILES | pKa [2] | inhibition at 10 µM [3] | bioavailability [4] | inhibition at 10 µM [5] | Vd [6] | metabolised at 0.5 h, 20 µM [7] | metabolised at 0.5 h, 20 µM [10] | inhibition at 10 µM [14] | metabolised at 0.5 h, 20 µM [15] | clearance [16] | Vd [17] | EC50 [19] | clearance [23] | metabolised at 0.5 h, 20 µM [25] | bioavailability [27] | CL [28] | other results
Cc1ncn(C)c1NC(=O)[C@H]1CCC[C@@H](N(C)C(=O)c2cccc(C(F)(F)F)c2)C1 | 6.9 | 14% | 28% | 0% | 1.2 L/kg | 41% | 28% | 6.1% | 89% | 17.6 mL/min/kg | 1.3 L/kg | 30 nM | 49.6 mL/min/kg | 32% | 66% | 20% | Emax [1]: 104%; inhibition in vivo at 0.1 mg/kg [8]: 12%; fold change (FC) [9]: 1.4; Activity [11]: Active; Activity [12]: Dose-dependent effect; inhibition in vivo at 0.03 mg/kg [13]: 11%; inhibition in vivo at 10 mg/kg [18]: 47%; Activity [20]: Active; inhibition in vivo at 1 mg/kg [21]: 34%; Activity [22]: Active; inhibition in vivo at 0.3 mg/kg [24]: 27%; inhibition in vivo at 0.01 mg/kg [26]: 9%; Activity [29]: Active
Cc1ncn(C)c1-c1nnc([C@@H]2C[C@H](N(C)C(=O)c3cccc(C(F)(F)F)c3)CCO2)[nH]1 | 5.9 | 11% | 63% | 16% | 1.3 L/kg | 14% | 13% | 22% | 22% | 8.4 mL/min/kg | 1.1 L/kg | 43 nM | 22.1 mL/min/kg | 14% | 78% | < 5% | solubility [30]: > 2000 µg/mL; NOAEL at 1 month [31]: 200 mg/kg; Activity [32]: Not Active; Activity [33]: Not Active; Papp [34]: 13.5 ×10⁻⁶ cm/s; Activity [35]: Not Active; NOAEL at 1 month [36]: 180 mg/kg
